Reference: ChEMBL document CHEMBL2057084, “Discovery of benzylisothioureas as potent divalent metal transporter 1 (DMT1) inhibitors” (Bioorg Med Chem Lett, 2012)
The source made the active and inactive calls. The rule behind the calls is not given here.

How the values were obtained:
[1] = Inhibition of human DMT1B-IRE expressed in CHO cells assessed as blockage of ferrous influx after 20 mins by calcein fluorescence quenching method; assay type: cell-based
Method in brief: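 Calcein fluorescence quench assay for DMT1 (conditions detailed in supplementary data); IC50s are the average of at least two independent determinations.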

[2] = molecular target: T1, Natural resistance-associated macrophage protein 1 (Homo sapiens, UniProt P49279); assay: Inhibition of NRAMP1 expressed in CHO cells; assay type: cell-based
T1 sequence (P49279 whole entry): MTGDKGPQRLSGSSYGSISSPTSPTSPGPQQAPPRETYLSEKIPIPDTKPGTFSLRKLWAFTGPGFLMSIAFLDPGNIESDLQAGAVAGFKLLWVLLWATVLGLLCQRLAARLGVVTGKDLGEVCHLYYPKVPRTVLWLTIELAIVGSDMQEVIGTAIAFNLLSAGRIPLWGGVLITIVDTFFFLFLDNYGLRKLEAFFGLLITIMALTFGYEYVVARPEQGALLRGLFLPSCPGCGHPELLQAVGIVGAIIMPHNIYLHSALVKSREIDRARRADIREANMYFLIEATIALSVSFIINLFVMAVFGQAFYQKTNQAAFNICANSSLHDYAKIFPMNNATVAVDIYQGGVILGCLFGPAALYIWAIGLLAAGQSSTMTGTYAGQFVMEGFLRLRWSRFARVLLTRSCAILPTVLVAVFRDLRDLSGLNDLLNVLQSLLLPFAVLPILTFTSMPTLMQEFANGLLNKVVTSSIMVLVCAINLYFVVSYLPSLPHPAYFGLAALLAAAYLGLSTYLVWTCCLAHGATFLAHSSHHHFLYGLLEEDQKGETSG

[3] = Apparent permeability across apical to basolateral side in human Caco2 cells; assay type: ADME, cell-based; conditions: Caco-2
Method in brief: (§1)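 Caco-2 cell monolayers; apparent permeability measured in both directions (apical→basolateral and basolateral→apical); […].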

[4] = Apparent permeability across basolateral to apical side in human Caco2 cells; assay type: ADME, cell-based; conditions: Caco-2; method in brief: as §1
Rattus norvegicus [5] = assay: Inhibition of intestinal iron uptake in po dosed acute weanling rat model of iron hyperabsorption assessed as decrease of serum iron level administered after 1 hr post iron challenge; assay type: functional, organism-based
Method in brief: (§2)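 Anemic conscious rats ([…], serum iron <50 µg/dL); test article dosed po in 5% DMSO, 10% EtOH, 30% PEG400, 35% propylene glycol, 20% water; 1 h later oral challenge of 1 mg/kg Fe2+ as ferrous sulfate; serum iron measured 1 h after challenge; 8 animals per group, mean ± SEM; one-way ANOVA with Dunnett's test versus vehicle group.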

Rattus norvegicus [6] = assay: Toxicity in acute weanling rat model at 25 to 50 mg/kg, po; assay type: organism-based; parameters: dose 25-50 mg/kg, route oral; conditions: in vivo
Method in brief: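 Rats in the acute iron hyperabsorption study (anemic, conscious) dosed po at 25 or 50 mg/kg in 5% DMSO, 10% EtOH, 30% PEG400, 35% propylene glycol, 20% water; clinical observations recorded during the study.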

Rattus norvegicus [7] = assay: Inhibition of intestinal iron uptake in acute weanling rat model of iron hyperabsorption assessed as decrease of serum iron level at 50 mg/kg, po administered after 1 hr post iron challenge relative to control; assay type: functional; method in brief: as §2
Rattus norvegicus [8] = assay: Inhibition of intestinal iron uptake in acute weanling rat model of iron hyperabsorption assessed as decrease of serum iron level at 25 mg/kg, po administered after 1 hr post iron challenge; assay type: functional, organism-based; parameters: dose 25 mg/kg; method in brief: as §2
Rattus norvegicus [9] = assay: Inhibition of intestinal iron uptake in acute weanling rat model of iron hyperabsorption assessed as decrease of serum iron level at 50 mg/kg, po administered after 1 hr post iron challenge; assay type: functional, organism-based; parameters: dose 50 mg/kg; method in brief: as §2

Row | IC50 [1] [nM] | IC50 [2] [µM] | Papp A→B [3] [×10⁻⁶ cm/s] | Papp B→A [4] [×10⁻⁶ cm/s] | SMILES | inhibition (Rattus norvegicus [5]) | Activity (Rattus norvegicus [6]) | fold change (FC) (Rattus norvegicus [7]) | inhibition (Rattus norvegicus [8]) | inhibition (Rattus norvegicus [9])
1 | 1440 | > 10 |  |  | COc1ccc(Sc2ccccc2CSC(=N)N)c(CSC(=N)N)c1 |  |  |  |  | 
2 | 5040 | > 10 |  |  | N=C(N)SCc1cccc2sc3cccc(CSC(=N)N)c3c12 |  |  |  |  | 
3 | 20 | > 10 |  |  | N=C(N)SCc1cccc2c1oc1c(CSC(=N)N)cc(F)cc12 |  |  |  |  | 
4 | 580 | > 10 |  |  | N=C(N)SCc1ccccc1C(=O)c1ccc(F)cc1CSC(=N)N |  |  |  |  | 
5 | 290 | > 10 | < 0.1 | 0.1 | Br.CS(=O)(=O)c1ccc(Sc2ccc(F)cc2CSC(=N)N)c(CSC(=N)N)c1 |  |  |  |  | 
6 | 690 | > 10 | 0.1 | 3.8 | Br.N=C(N)SCc1cc(F)ccc1Sc1ccc(C(F)(F)F)cc1CSC(=N)N |  |  |  |  | 
7 | 100 | > 10 | < 0.1 | 0.4 | Br.N=C(N)SCc1cccc2c1-c1c(CSC(=N)N)cccc1-2 |  |  |  |  | 
8 | 320 | > 10 | < 0.1 | 0.2 | Br.N=C(N)SCc1cc(F)ccc1Oc1ccc(F)cc1CSC(=N)N |  |  |  |  | 
9 | 580 | > 10 | 0.4 | 0.3 | Br.N=C(N)SCc1cccc2c1C(=O)c1c(CSC(=N)N)cccc1-2 |  |  |  |  | 
10 | 110 | > 10 | 0.2 | 0.1 | Br.N=C(N)SCc1c(Br)ccc2c1oc1c(CSC(=N)N)c(Br)ccc12 |  |  |  |  | 
11 | 2920 | > 10 |  |  | N=C(N)SCc1ccccc1C(=O)c1ccc(Cl)cc1CSC(=N)N |  |  |  |  | 
12 | 730 | > 10 |  |  | CN(c1ccccc1CSC(=N)N)c1ccccc1CSC(=N)N |  |  |  |  | 
13 | 750 | > 10 | 1.3 | 0.2 | Br.N=C(N)SCc1cccc2c1sc1c(CSC(=N)N)c(Br)ccc12 |  |  |  |  | 
14 | 320 | > 10 | 1.3 | 1.4 | Br.N=C(N)SCc1ccccc1Sc1cc(F)c(F)cc1CSC(=N)N |  |  |  |  | 
15 | 530 | > 10 | 2.4 | 2.4 | Br.COc1ccc(Sc2ccc(F)cc2CSC(=N)N)c(CSC(=N)N)c1 |  |  |  |  | 
16 | 340 | > 10 | 0.1 | 0.2 | Br.N=C(N)SCc1ccccc1Oc1ccccc1CSC(=N)N | Dose-dependent effect | Non-toxic | 8 | Active | Active
17 | 910 | > 10 |  |  | N=C(N)SCc1ccccc1Sc1ccc(N)cc1CSC(=N)N |  |  |  |  | 
18 | 80 | > 10 | 0.1 | 0.2 | Br.N=C(N)SCc1cc(F)ccc1Sc1ccc([N+](=O)[O-])cc1CSC(=N)N | Dose-dependent effect | Non-toxic |  | Active | Active
19 | 40 | > 10 | 0.5 | 0.2 | Br.N=C(N)SCc1cc(F)cc2c1sc1c(CSC(=N)N)cc(Cl)cc12 |  |  |  |  | 
20 | > 15000 | > 10 |  |  | N=C(N)SCc1cccc2c1-c1c(CSC(=N)N)cccc1C2=O |  |  |  |  | 
21 | 260 | > 10 | < 0.1 | < 0.1 | Br.N=C(N)SCc1cccc2c1sc1c(CSC(=N)N)cccc12 |  |  |  |  | 
22 | 490 | > 10 | 1.5 | 1.4 | Br.Cc1ccc(Sc2ccccc2CSC(=N)N)c(CSC(=N)N)c1 |  |  |  |  | 
23 | 860 | > 10 | 4 | 2 | Br.N=C(N)SCc1c(Br)ccc2c1sc1c(CSC(=N)N)c(Br)ccc12 |  |  |  |  | 
24 | 180 | > 10 | 0.1 | 1.4 | Br.N=C(N)SCc1ccccc1Sc1ccccc1CSC(=N)N | Dose-dependent effect | Non-toxic |  |  | Active
25 | 290 | > 10 | 0.2 | 0.5 | N=C(N)SCc1cccc2cc3cccc(CSC(=N)N)c3nc12 |  |  |  |  | 

Row | IC50 [1] [nM] | IC50 [2] [µM] | Papp A→B [3] [×10⁻⁶ cm/s] | Papp B→A [4] [×10⁻⁶ cm/s] | SMILES | inhibition (Rattus norvegicus [5]) | Activity (Rattus norvegicus [6]) | fold change (FC) (Rattus norvegicus [7]) | inhibition (Rattus norvegicus [8]) | inhibition (Rattus norvegicus [9])
26 | 90 | > 10 |  |  | N=C(N)SCc1cccc2c1sc1c(CSC(=N)N)cc(F)cc12 |  |  |  |  | 
27 | 50 | > 10 | < 0.1 | 0.2 | Br.N=C(N)SCc1cccc2c1oc1c(CSC(=N)N)cccc12 |  |  |  |  | 
28 | 950 | > 10 | < 0.1 | 0.1 | Br.CN(C)S(=O)(=O)c1ccc(Sc2ccc(F)cc2CSC(=N)N)c(CSC(=N)N)c1 |  |  |  |  | 
29 | 340 | > 10 | 0.2 | 0.9 | Br.N=C(N)SCc1cc(F)ccc1Oc1cc(Cl)ccc1CSC(=N)N |  |  |  |  | 
30 | 1130 | > 10 |  |  | N=C(N)SCc1ccccc1Oc1ccc(Cl)cc1CSC(=N)N |  |  |  |  | 
31 | 3770 | > 10 |  |  | Cc1cccc(CSC(=N)N)c1Sc1ccccc1CSC(=N)N |  |  |  |  | 
32 | 4150 | > 10 |  |  | N=C(N)SCc1cc(F)ccc1Sc1c(CSC(=N)N)cccc1[N+](=O)[O-] |  |  |  |  | 
33 | 290 |  | 0.9 | 1.2 | Cc1cc(C)c(CSC(=N)N)c(C)c1CSC(=N)N |  |  |  |  | 
34 | 840 | > 10 | < 0.1 | 0.4 | Br.N=C(N)SCc1cc(F)ccc1Oc1cc(F)ccc1CSC(=N)N |  |  |  |  | 
35 | 160 | > 10 |  |  | N=C(N)SCc1cc(F)ccc1Oc1ccc([N+](=O)[O-])cc1CSC(=N)N |  |  |  |  | 
36 | 2020 | > 10 |  |  | N=C(N)SCc1ccccc1C(=O)c1cc(F)ccc1CSC(=N)N |  |  |  |  | 
37 | 90 | > 10 | 5 | 1 | Br.N=C(N)SCc1c(F)ccc2c1oc1c(CSC(=N)N)c(F)ccc12 |  |  |  |  | 
38 | 150 | > 10 | 0.4 | 0.4 | Br.N=C(N)SCc1cc(F)ccc1Sc1ccc(F)cc1CSC(=N)N |  |  |  |  | 
39 | 15000 | > 10 |  |  | N=C(N)SCc1ccccc1Oc1cc(Cl)ccc1CSC(=N)N |  |  |  |  | 
40 | 150 | > 10 |  |  | N=C(N)SCc1cccc2c1Oc1c(CSC(=N)N)cccc1S2 |  |  |  |  | 
41 | 600 | > 10 | < 0.1 | 0.2 | Br.N=C(N)SCc1cc(F)ccc1Sc1cc(F)c(F)cc1CSC(=N)N |  |  |  |  | 
42 | 270 | > 10 | < 0.1 | 0.4 | Br.N=C(N)SCc1c(Cl)ccc2c1oc1c(CSC(=N)N)c(Cl)ccc12 |  |  |  |  | 
43 | 3020 | > 10 |  |  | N=C(N)SCc1cc(Cl)ccc1Sc1ccc(Cl)cc1CSC(=N)N |  |  |  |  | 
44 | 1450 | > 10 |  |  | Cc1ccc(CSC(=N)N)c(Sc2ccc(F)cc2CSC(=N)N)c1 |  |  |  |  | 
45 | 5200 | > 10 |  |  | N=C(N)SCc1ccccc1C(=O)c1cc(Cl)ccc1CSC(=N)N |  |  |  |  | 
46 | 150 | > 10 | 0.3 | 0.2 | Br.N=C(N)SCc1ccccc1Sc1ccc(F)cc1CSC(=N)N |  |  |  |  | 
47 | 510 | > 10 | 0.3 | 0.2 | Br.N=C(N)SCc1ccccc1Sc1cc(F)ccc1CSC(=N)N |  |  |  |  | 
48 | 2890 | > 10 |  |  | N=C(N)SCc1cc(Cl)ccc1Oc1ccc([N+](=O)[O-])cc1CSC(=N)N |  |  |  |  | 
49 | 370 | > 10 | 0.1 | 0.7 | Br.N=C(N)SCc1ccccc1C(=O)c1cc([N+](=O)[O-])ccc1CSC(=N)N |  |  |  |  | 
